# Measurements gathered from unrelated publications.
# Each line is one published result; the experiments were not run side by side.
# ABL1 phosphorylated: Tyrosine-protein kinase ABL1, phosphorylated (ABL1, Homo sapiens, UniProt P00519)
# ABL1 F317L phosphorylated: Tyrosine-protein kinase ABL1, phosphorylated (ABL1, Homo sapiens, UniProt P00519, F317L)
# ABL1 F317I phosphorylated: Tyrosine-protein kinase ABL1, phosphorylated (ABL1, Homo sapiens, UniProt P00519, F317I)
# ABL1 T315I phosphorylated: Tyrosine-protein kinase ABL1, phosphorylated (ABL1, Homo sapiens, UniProt P00519, T315I)
# ABL1 T315I non-phosphorylated: Tyrosine-protein kinase ABL1, non-phosphorylated (ABL1, Homo sapiens, UniProt P00519, T315I)
SMILES,target,assay,conditions,remaining binding
O=C(NCCCN1CCOCC1)c1ccc(Nc2ncc(Cl)c(-c3ccc(Cl)s3)n2)cc1,ABL1 phosphorylated,"binding, competition with immobilised ligand",1 µM,36%
N[C@@H]1CCN(c2nccc(-c3cnn4ncccc34)n2)C1,ABL1 phosphorylated,binding,1 µM,95%
Cc1cc(-n2nc(Cc3cc(F)cc(C(F)(F)F)c3)nc2C)ccc1C(N)=O,ABL1 F317L phosphorylated,"cell-free assay, competition with immobilised ligand",1 µM,100%
COc1cnc(Nc2cccc(S(N)(=O)=O)c2)nc1N1CCN(c2ccccc2)C(=O)C1,ABL1 F317I phosphorylated,"binding, competition with immobilised ligand",1 µM,96%
Cn1nc(C(F)(F)F)cc1-c1cnc(N2CCc3cc(S(=O)(=O)Nc4c(F)cc(Cl)cc4F)cc(N4CCCC4=O)c32)nc1,ABL1 T315I phosphorylated,"cell-free assay, competition with immobilised ligand",1 µM,82%
CNC(=O)[C@@H]1CC[C@@H](n2c(-c3ccc4cnccc4c3)nc3ccc(C(=O)NCc4cccc(C(N)=O)c4)cc32)C1,"Tyrosine-protein kinase ABL1, phosphorylated (ABL1, Homo sapiens, UniProt P00519, M351T)","binding, competition with immobilised ligand",1 µM,92%
CO[C@@H](C)c1c(Nc2ccc([C@H](N(C)C(=O)C3CCS(=O)(=O)CC3)C(F)(F)F)cc2)cnc2cc(Cl)nn12,ABL1 F317I phosphorylated,binding,1 µM,100%
O=C(NCC1CCOCC1)c1n[nH]cc1NC(=O)c1c(F)cccc1F,ABL1 phosphorylated,"binding, competition with immobilised ligand",1 µM,85%
Cc1cc(C)c(-n2ccn3nc(-c4cccnc4)cc23)cc1NC(=O)c1cc(C#N)cc(S(F)(F)(F)(F)F)c1,ABL1 F317L phosphorylated,"cell-free assay, competition with immobilised ligand",0.1 µM,63.3%
CN(CCCC(F)(F)F)c1nccc(-c2cnn3ncccc23)n1,ABL1 phosphorylated,binding,1 µM,100%
O=C(NCCCN1CCOCC1)c1ccc(Nc2nccc(-c3cc4ccccc4s3)n2)cc1,ABL1 F317I phosphorylated,"binding, competition with immobilised ligand",1 µM,84%
C[C@@H](c1ccc(-n2cnc3c(N)ncnc32)cc1)N1CCc2nn(C)c(Cc3ccccc3)c2C1=O,ABL1 F317L phosphorylated,"binding, competition with immobilised ligand",0.1 µM,49%
O=C(c1ccc(Nc2ncc(Cl)c(-c3cc4ccccc4s3)n2)cc1)N1CCC(N2CCCC2)CC1,"Tyrosine-protein kinase ABL1, non-phosphorylated (ABL1, Homo sapiens, UniProt P00519, Q252H)","binding, competition with immobilised ligand",1 µM,7.5%
COc1cccc(CNC(=O)c2nc3scc(COCc4ccc(C(=O)O)cc4)c3c(=O)[nH]2)c1,"Tyrosine-protein kinase ABL1, phosphorylated (ABL1, Homo sapiens, UniProt P00519, Y253F)","cell-free assay, competition with immobilised ligand",1 µM,84.6%
Nc1ncc2c(n1)-c1c([nH]c3ccc(C#CC4CC4)cc13)CCCC2,ABL1 T315I phosphorylated,"binding, competition with immobilised ligand",1 µM,97%
c1cncc(-c2cccc(Nc3nccc(NC4CCCCC4)n3)c2)c1,"Tyrosine-protein kinase ABL1, non-phosphorylated (ABL1, Homo sapiens, UniProt P00519, F317L)","binding, competition with immobilised ligand",10 µM,81%
O=C1NC(c2ccccn2)Sc2ccccc21 (centres unmarked),ABL1 phosphorylated,"cell-free assay, competition with immobilised ligand",1 µM,72%
COc1ccnn2ncc(-c3ccnc(N(C)C)n3)c12,ABL1 phosphorylated,binding,1 µM,73%
C=CC(=O)N1CCC(C(=O)NCC(=O)N2CCN(c3nc(-c4cnc(N)nc4C(F)F)nc(N4CCOCC4)n3)CC2)CC1,ABL1 F317L phosphorylated,"binding, competition with immobilised ligand",1 µM,100%
C[C@H]1CCN(c2nccc(-c3cnn4ncccc34)n2)C1,"Tyrosine-protein kinase ABL1 (ABL1, Homo sapiens, UniProt P00519, T315I)",binding,1 µM,82%
CCCOc1ccc([C@@H]2[C@@H](C(=O)O)[C@H](c3ccc4c(c3)OCO4)CN2CC(=O)Nc2c(CC)cccc2CC)cc1,ABL1 T315I non-phosphorylated,"cell-free assay, competition with immobilised ligand",1 µM,83%
Cc1cnc(Nc2ccc(C(=O)N3CCC(N4CCCC4)CC3)cc2)nc1-c1cc2ccccc2s1,ABL1 T315I non-phosphorylated,"binding, competition with immobilised ligand",1 µM,0.1%
CN(C)c1ncc(F)c(-c2cnn3ncccc23)n1,"Tyrosine-protein kinase ABL1 (ABL1, Homo sapiens, UniProt P00519, E255K)",binding,1 µM,66%
